# Results: PMC6110378 (The Pediatric Infectious Disease Journal, 2018)
# Starred links: 1 amine or outer side, 2 acyl side, 3 side chain; linkers in the order of their positions; H or OH if unused. Positions of bridges follow the written chain, without caps; N, C: chain ends. Non-standard residues stand in square brackets, D forms with d. Residues, ends and D or L forms follow the SMILES beside them. *: point of attachment. hTyr(3S-OH,4S-OH,3'-OSO3H) = N[C@H](C(=O)O)[C@H](O)[C@@H](O)c1ccc(O)c(OS(=O)(=O)O)c1; Orn(4R-OH,5R-OH) = O=C([C@H](C[C@@H](O)[C@@H](O)N[*:3])N[*:1])[*:2]; Pro(3S-OH,4S-Me) = C[C@H]1CN[C@H](C(=O)O)[C@H]1O; X1 = CCCCCOc1ccc(-c2cc(-c3ccc(C(=O)*)cc3)no2)cc1; Gln(3R-OH) = NC(=O)C[C@@H](O)[C@H](N)C(=O)O; Hyp = O=C(O)[C@@H]1C[C@@H](O)CN1
# Key:
# [1] = system: hematogenous Candida meningoencephalitis; details: rabbit model of hematogenous Candida meningoencephalitis; cited from earlier work
# [2] = Population PK model; type: in vivo, human infants; details: 2-compartment population PK model, 64 infants
# How it was run: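 The dataset was 287 HPLC-measured plasma concentrations from 64 infants aged 3–119 days in 4 pediatric trials, at doses of 0.75–10 mg/kg. A 2-compartment model was fitted in Pmetrics, with infusion into the central compartment and observations weighted by inverse assay variance. Clearance was allometrically scaled. Clearance and volume were normalized to the 1.8 kg mean weight. Kcp and Kpc are central↔peripheral transfer rates. Fit was assessed from observed versus predicted values, r2, bias and imprecision.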
# [3] = system: Candida; experiment: MIC values of isolates from infants with invasive candidiasis; type: cell-based
structure (smiles),measurement,setting,value
"CCCCCOc1ccc(-c2cc(-c3ccc(C(=O)N[C@H]4C[C@@H](O)[C@@H](O)NC(=O)[C@@H]5[C@@H](O)[C@@H](C)CN5C(=O)[C@H]([C@H](O)CC(N)=O)NC(=O)[C@H]([C@H](O)[C@@H](O)c5ccc(O)c(OS(=O)(=O)O)c5)NC(=O)[C@@H]5C[C@@H](O)CN5C(=O)[C@H]([C@@H](C)O)NC4=O)cc3)no2)cc1 [micafungin] (X1-[Orn(4R-OH,5R-OH)]T[Hyp][hTyr(3S-OH,4S-OH,3'-OSO3H)][Gln(3R-OH)][Pro(3S-OH,4S-Me)]; lactam 1-C)",AUC:MIC ratio PD target for near-maximal effect,[1],1332
same,CNS PD target AUC for near-maximal effect,[1],approximately 166.5 mg·h/L
same,"Vstd (volume in the central compartment), median","[2]; normalized to 1.8 kg, median",0.43 L/1.8 kg
same,"Kcp (rate of drug moving from the central to the peripheral compartment), mean",[2]; mean (range),1.74 (0.035–5.966) h^–1
same,"Kpc (rate of drug moving from the peripheral to the central compartment), mean",[2]; mean (range),1.92 (0.090–5.970) h^–1
same,"Kcp, median",[2]; median,0.99 h^–1
same,"Kpc, median",[2]; median,2.00 h^–1
same,MIC90,[3]; isolates of infants in the 2 mg/kg study (n = 17),1 µg/mL
same,MIC90,[3]; isolates of infants in the 10 mg/kg study (n = 12),2 µg/mL
